Source: PubChem BioAssay
Shown are actives, neighbours in structure and some others; about 0.7% of the full set was active somewhere.
proCasp7 act – activates human procaspase-7, counter-screen for procaspase-3 activators; activation, % at 8.5 µM; recombinant procaspase-7, Ac-DEVD-pNA absorbance 405 nm; D23A/D198A/D206A triple mutant, cannot self-cleave; scale: DMSO 0, 5 µM enzyme 100; P55210; hit rate 0.093% among 330,000;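 active = percent activation above the screen-wide mean plus 3 SD, cut at about 25% in these data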
Target sequence (P55210 whole entry D23A/D198A/D206A): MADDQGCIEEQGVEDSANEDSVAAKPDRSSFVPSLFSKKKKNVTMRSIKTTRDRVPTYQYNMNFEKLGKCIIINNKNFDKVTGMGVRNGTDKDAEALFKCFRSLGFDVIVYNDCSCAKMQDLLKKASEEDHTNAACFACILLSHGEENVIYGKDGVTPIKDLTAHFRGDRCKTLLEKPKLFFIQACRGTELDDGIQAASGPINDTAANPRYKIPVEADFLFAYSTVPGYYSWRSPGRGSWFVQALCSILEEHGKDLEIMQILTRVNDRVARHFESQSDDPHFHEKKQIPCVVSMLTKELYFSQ
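Assay system: Uncleavable procaspase-7 mutant enzyme / Input: 2 µM procaspase-7 mutant as dispensed / Dosing: single nominal 8.5 µM compound dose, 0.8% DMSO final / Timing: 1 h enzyme–compound preincubation and 2 h substrate reaction, both 25 °C / Detection: p-Nitroaniline absorbance at 405 nm, read at 0 and 120 min / Replication: singlicate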
GAA850 FXN act – frataxin GAA850 promoter activation; activation, % at 6 µM; HEK293 lucGAA850 FXN promoter luciferase reporter, 24 h; percent of 10 µM SAHA response; hit rate 0.56% among 360,000; AID 540364;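 active = activation above the average of all compounds screened plus 3 SD, cutoff fixed separately per campaign, cut at about 7.5% in these data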
procasp3 activ – activators of human procaspase-3; P42574; recombinant procaspase-3 D3A, Ac-DEVD-pNA absorbance 405 nm; activation, % at 8.5 µM; hit rate 0.11% among 330,000; AID 463141;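 active = activation above the mean of all tested compounds plus 3 SD, cut at about 21% in these data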
Target sequence (P42574 whole entry D9A/D28A/D175A): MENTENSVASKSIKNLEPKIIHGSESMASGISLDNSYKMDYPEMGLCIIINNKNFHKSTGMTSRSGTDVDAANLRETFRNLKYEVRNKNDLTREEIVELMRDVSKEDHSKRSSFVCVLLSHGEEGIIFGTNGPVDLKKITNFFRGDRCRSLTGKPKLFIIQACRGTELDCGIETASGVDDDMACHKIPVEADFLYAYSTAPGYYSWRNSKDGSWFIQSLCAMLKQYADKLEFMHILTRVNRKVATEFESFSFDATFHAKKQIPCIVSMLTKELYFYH
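Assay system: Autoprocessing-dead procaspase-3 D3A mutant enzyme; also added: Ac-DEVD-pNA; doses: one concentration, 8.5 µM nominal, 0.8% DMSO; times: 1 h compound preincubation, 2 h substrate hydrolysis at 25 °C; technique: 405 nm absorbance of p-nitroaniline, reads at 0 and 120 min; measure: % activation between DMSO and enzyme-spiked controls; repeats: single replicate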
GAA30 counter – counter-screen for GAA850 frataxin promoter activators: GAA30 promoter activation. hit rate 66% among 1,900. activation, % at 6 µM. HEK293 lucGAA30 FXN promoter luciferase, 24 h; DMSO = 0%, 5 µM ipriflavone = 100%. shares compounds with GAA850 FXN act;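 active = mean activation above the mean of solvent-only control wells plus 3 SD, cut at about 22% in these data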;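 note: counterscreen of GAA850 promoter hits where activity marks nonselective or luminescence artifacts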
GAA850 confirm – GAA850 FXN promoter activation confirmation; shares compounds with GAA850 FXN act; HEK293 lucGAA850 FXN promoter luciferase reporter, 24 h; 100% = activation by SAHA; activation, % at 6 µM; hit rate 86% among 1,900; AID 588351;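 active = mean activation above a set limit taken from the primary screen, cut at about 8% in these data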
Hits are given with their value; i = inactive; nt = no result shown.

SMILES	proCasp7 act	GAA850 FXN act	procasp3 activ	GAA30 counter	GAA850 confirm
Cc1ccc(COc2ccccc2C(=S)N2CCCC2)cc1	i	8.1	i	51	23
Cc1ccc(S(=O)(=O)CCC(=O)OCCOc2ccc(Br)cc2)cc1	nt	i	nt	nt	nt
Cc1ccc2nc(/C(C#N)=C\c3ccc(N4CCOCC4)o3)[nH]c2c1	i	i	i	nt	nt
Cc1cc(-c2ccc(N3CCOCC3)cc2)nc2ccccc12	i	8.0	i	130	50
CCOc1c(Br)cc(C(=O)N2CCCN(C)CC2)cc1OC	i	i	i	nt	nt
CCN1C(=O)/C(=C/c2cc(C)n(C)c2C)SC1=Nc1ccc(OC)cc1	i	9.9	i	i	14
CCOCCN1CCN(c2c(C)c(C)nc3cc(-c4cc(OC)cc(OC)c4)nn23)CC1	i	i	i	nt	nt
NC(=Nc1nc(-c2ccccn2)cc2ccccc12)c1ccccn1	nt	i	nt	nt	nt
C/C(=N\O)c1sc(-c2ccccc2)nc1C	nt	8.1	nt	122.8	34.4
CN(C)C(=O)C#Cc1ccccc1	i	i	i	nt	nt
CC(C)(C)N1C(=O)[C@H]2[C@@H](c3ccc(Br)cc3)N3C(=O)N(c4ccccc4)C(=O)[C@@]3(Cc3ccccc3)[C@H]2C1=O	i	9.9	i	i	14
O=c1ccccn1CCOc1ccc(Cl)cc1	i	i	i	nt	nt
CC(=O)c1ccc(NC(=S)N2CCCC(CO)C2)cc1 (stereo unspecified)	i	i	i	nt	nt
CN(C)S(=O)(=O)c1ccc(Cl)c(NC(=O)CNC2(C)CCS(=O)(=O)C2)c1 (stereo unspecified)	i	i	i	nt	nt
Cc1cc(NC(=O)CSCC(=O)Nc2cc(C(F)(F)F)ccc2N2CCOCC2)no1	i	i	i	nt	nt
COc1cccc(-c2cnc3c(NC=O)cc(-c4ccccc4)cn23)c1	nt	i	nt	nt	nt
O=c1cc(-c2ccccc2)oc2ccc(O)cc12	i	9.2	i	134	42
COC(=O)[C@]1(C)N[C@H](CN(C)S(=O)(=O)c2ccc(C)cc2)[C@@H]2C(=O)N(Cc3ccccc3)C(=O)[C@@H]21	i	i	i	nt	nt
c1cncc(-c2nn3c(Cn4nnc5ccccc54)nnc3s2)c1	i	16	i	i	i
C[C@H]1CCC2[C@](C)(CO)[C@@H](O)CC[C@]2(C)[C@@]12CCC(CO)(CCO)O2 (stereo partly specified)	i	i	i	nt	nt
O=C1[C@H]2[C@@H](C(=O)N1c1cccc3ccccc13)C1(C(=O)c3ccccc3C1=O)N1CCC[C@@H]21	i	9.4	i	37	16
COc1ccc(NC(=O)C2(C)CCN2Cc2cccc(OC)c2OC)cc1OC (stereo unspecified)	nt	i	nt	nt	nt
Cn1ccnc1SCC(=O)Nc1cccc(C(F)(F)F)c1	i	i	i	nt	nt
Cc1cccc(NC(=O)N2CCc3ccccc3C2)c1C	nt	i	nt	nt	nt
O=C(/C=C/c1ccc(O)c(O)c1)c1ccccc1O	i	13	i	75	35
SMILES	proCasp7 act	GAA850 FXN act	procasp3 activ	GAA30 counter	GAA850 confirm
COc1cc(CC(=O)OCC(=O)NCC(C)C)cc(OC)c1OC	i	i	i	nt	nt
CC(C)C[C@@]12C(=O)N(c3cccc(Cl)c3)C(=O)N1[C@H](c1ccc(Cl)cc1)[C@@H]1C(=O)N(C3CCCCC3)C(=O)[C@@H]12	i	i	i	nt	nt
CCOc1ccccc1NC(=O)NNC(=O)COc1cccc(C)c1C	i	i	i	nt	nt
Cc1c(C)c2ccc(OCC(=O)N3CCOCC3)c(C)c2oc1=O	i	i	i	nt	nt
CCOc1cc(S(=O)(=O)n2ccnc2)ccc1Cl	i	i	i	nt	nt
CCOC(=O)c1cc(-c2ccc(OC)cc2)n(CCC(=O)NC2CCN(Cc3ccccc3)CC2)c1C	i	i	i	nt	nt
COC(=O)Oc1ccc(/C=C/C(=O)OC(C)C)cc1OC(=O)OC	i	11	i	52	32
O=C(CCNC(=O)c1ccc([N+](=O)[O-])cc1)Nc1cccc(S(=O)(=O)N2CCOCC2)c1	i	i	i	nt	nt
COc1ccc(OC)c(NC(=O)C2CCCN(S(=O)(=O)c3c(C)nn(C)c3C)C2)c1 (stereo unspecified)	i	14	i	i	9.3
COc1ccc(/C=C/c2nc(-c3ccccc3O)n[nH]2)cc1	i	7.6	i	94	23
COCCn1c(SCc2nc3ccccc3s2)nc2ccccc21	i	8.4	i	99	31
Cc1ccc(S(=O)(=O)Nc2cc3c(cc2C#N)OCO3)cc1C(N)=O	i	i	i	nt	nt
Cc1cc(C(=O)N/N=C/c2ccc3c(c2)OCO3)c(C)n1-c1ccc(F)cc1	i	i	i	nt	nt
COc1ccc2nc(NC(=O)CN3C(=O)NC4(CCCCC4)C3=O)sc2c1	i	i	i	nt	nt
O=C(Nn1cnc2ccccc2c1=O)c1ccc(Cl)c([N+](=O)[O-])c1	i	i	i	nt	nt
CC(C)Oc1cccc(C(=O)Nc2nnc([C@H]3C[C@H](O)[C@@H](CO)O3)s2)c1	nt	i	nt	nt	nt
O=C1NCCO1	i	i	i	nt	nt
CN1CCCN(C(=O)c2cccc3ccccc23)CC1	i	i	i	nt	nt
COc1ccc(NC(=O)C2(C)CCN2Cc2ccc(OC)c3ccccc23)cc1OC (stereo unspecified)	nt	7.7	nt	22	13
CNC(=S)Nc1ccc(-c2nc3ccc(C)cc3s2)cc1	i	8.4	i	114	39
O=C(N/N=C/c1cccc([N+](=O)[O-])c1)c1ccc2c(c1)OCCO2	i	8.9	i	119.4	37.4
COc1ccc(Nc2nc3ccccc3n3nnnc23)cc1	i	i	i	nt	nt
Nc1nc(NCCc2ccccc2)nc(NCc2ccccc2)c1[N+](=O)[O-]	i	i	i	nt	nt
O=C(c1ccc(-c2ccccc2)cc1)c1ccc([N+](=O)[O-])cc1	i	nt	i	nt	nt
Cc1cccc(N2C(=O)N3[C@H](c4ccc(F)cc4)[C@@H]4C(=O)N(C5CCCCC5)C(=O)[C@@H]4[C@]3(Cc3ccc(Cl)cc3)C2=O)c1	i	i	i	nt	nt
SMILES	proCasp7 act	GAA850 FXN act	procasp3 activ	GAA30 counter	GAA850 confirm
O=C(/C=C/c1cccc([N+](=O)[O-])c1)c1ccc([N+](=O)[O-])o1	i	i	i	nt	nt
CC1CCCc2sc3nc(N4CCN(CCO)CC4)n4ncnc4c3c21 (stereo unspecified)	i	8.1	i	33	21
O=c1c2c3c(sc2nc2n1N=C(c1cccs1)CS2)CCCC3	i	9.6	i	87.4	40.2
CCOC(=O)c1nn(-c2ccc(C)c(C)c2)c(=O)c(C#N)c1C	i	i	i	nt	nt
CN(C)c1ccc(/C=C(\C#N)C(=O)NCc2ccco2)cc1	i	nt	i	nt	nt
Cc1ccc2nc(SCC(=O)NCc3ccco3)c(C#N)cc2c1	i	8.3	i	79.8	26.8
COc1ccc(NC(=O)CN(C)C(=O)c2ccc3[nH]c4c(c3c2)CC(C)CC4)cc1 (stereo unspecified)	i	i	i	nt	nt
C[C@H](CO)N1C[C@H](C)[C@@H](CN(C)C(=O)Cc2ccccc2)OCCCC[C@H](C)Oc2ccc(NC(=O)NC3CCCCC3)cc2C1=O	nt	i	nt	nt	nt
O=C1C2C3C=CC(C3)C2C(=O)N1c1cccc2ccccc12 (stereo unspecified)	i	i	i	nt	nt
COc1ccc(CN(C)CCCn2cnc(C(=O)Nc3ccc(C)c(C)c3)n2)cc1OC	nt	i	nt	nt	nt
O=C(CN1C(=O)c2ccccc2S1(=O)=O)NCCc1ccc(F)cc1	i	i	i	nt	nt
